# From ChEMBL document CHEMBL4376844, “A Novel Decalin-Based Bicyclic Scaffold for FKBP51-Selective Ligands” (J Med Chem, 2020)
# Activity calls are given as the source filed them. No cut-off for these calls is given here.
# What was measured:
# [1] = molecular target: T1, Peptidyl-prolyl cis-trans isomerase FKBP5 (Homo sapiens, UniProt Q13451); test: Inhibition of human full length N-terminal His-tagged/C-terminal FLAG tagged FKBP51 expressed in Escherichia coli BL21 (DE3) cells incubated for 30 mins by competitive fluorescence polarization assay
# T1 sequence (Q13451 whole entry): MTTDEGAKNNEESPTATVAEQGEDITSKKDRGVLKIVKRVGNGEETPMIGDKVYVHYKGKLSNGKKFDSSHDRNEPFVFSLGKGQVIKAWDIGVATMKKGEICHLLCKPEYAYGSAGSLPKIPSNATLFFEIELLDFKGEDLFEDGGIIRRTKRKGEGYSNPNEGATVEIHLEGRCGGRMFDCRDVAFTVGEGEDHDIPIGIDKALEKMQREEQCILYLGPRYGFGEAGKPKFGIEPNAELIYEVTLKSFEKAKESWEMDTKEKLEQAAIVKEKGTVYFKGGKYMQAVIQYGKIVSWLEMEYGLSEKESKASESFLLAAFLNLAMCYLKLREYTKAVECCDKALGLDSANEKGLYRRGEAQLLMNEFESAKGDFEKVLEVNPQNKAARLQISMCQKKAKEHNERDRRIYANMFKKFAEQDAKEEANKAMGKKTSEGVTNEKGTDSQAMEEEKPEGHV
# [2] = molecular target: T2, Peptidyl-prolyl cis-trans isomerase FKBP4 (Homo sapiens, UniProt Q02790); test: Inhibition of human full length N-terminal His-tagged/C-terminal FLAG tagged FKBP52 expressed in Escherichia coli BL21 (DE3) cells incubated for 30 mins by competitive fluorescence polarization assay; conditions: 0.5 h
# T2 sequence (Q02790 whole entry): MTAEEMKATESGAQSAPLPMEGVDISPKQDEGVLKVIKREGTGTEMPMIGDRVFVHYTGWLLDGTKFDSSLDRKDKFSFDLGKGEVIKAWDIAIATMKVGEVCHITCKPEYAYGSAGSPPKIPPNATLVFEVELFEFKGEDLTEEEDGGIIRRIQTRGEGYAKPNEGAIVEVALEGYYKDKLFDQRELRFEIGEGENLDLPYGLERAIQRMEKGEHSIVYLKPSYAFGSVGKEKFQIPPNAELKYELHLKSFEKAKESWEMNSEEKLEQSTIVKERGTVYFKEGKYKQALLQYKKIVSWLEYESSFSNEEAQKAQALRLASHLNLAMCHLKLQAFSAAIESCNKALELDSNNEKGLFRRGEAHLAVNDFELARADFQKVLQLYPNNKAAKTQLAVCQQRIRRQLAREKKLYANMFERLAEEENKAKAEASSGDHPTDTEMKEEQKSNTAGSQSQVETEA
# [3] = Solubility of compound; type: physicochemical
# [4] = molecular target: T3, Peptidyl-prolyl cis-trans isomerase FKBP5 (Homo sapiens) (UniProt Q13451); test: Inhibition of human full length N-terminal His-tagged/C-terminal FLAG tagged FKBP51 expressed in Escherichia coli BL21 (DE3) cells at >=10 uM incubated for 30 mins by competitive fluorescence polarization assay
# T3 sequence (whole entry): T1 sequence (Q13451 whole entry)
# [5] = molecular target: Cytochrome P450 3A4 (Homo sapiens, UniProt P08684); test: Inhibition of CYP3A4 (unknown origin); type: ADME
# [6] = system: KB; test: Cytotoxicity against human KB/HeLa cells overexpressing FKBP51 assessed as cell death up to 60 uM incubated for 72 hrs by propidium iodide staining based flow cytometry analysis; type: functional
# In short: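 KB cells exposed to a range of compound doses for 72 h. 1×10^5 cells washed in PBS, then permeabilized in 0.1% sodium citrate, 0.1% Triton X-100 and 50 µg/mL propidium iodide for 30 min at 4°C in the dark. Nuclear DNA content read by flow cytometry on a log scale with debris gated out by forward scatter; % hypodiploid nuclei taken as dead cells. Four experiments, each in triplicate.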
# Cytochrome P450 3A4, sequence (P08684 whole entry): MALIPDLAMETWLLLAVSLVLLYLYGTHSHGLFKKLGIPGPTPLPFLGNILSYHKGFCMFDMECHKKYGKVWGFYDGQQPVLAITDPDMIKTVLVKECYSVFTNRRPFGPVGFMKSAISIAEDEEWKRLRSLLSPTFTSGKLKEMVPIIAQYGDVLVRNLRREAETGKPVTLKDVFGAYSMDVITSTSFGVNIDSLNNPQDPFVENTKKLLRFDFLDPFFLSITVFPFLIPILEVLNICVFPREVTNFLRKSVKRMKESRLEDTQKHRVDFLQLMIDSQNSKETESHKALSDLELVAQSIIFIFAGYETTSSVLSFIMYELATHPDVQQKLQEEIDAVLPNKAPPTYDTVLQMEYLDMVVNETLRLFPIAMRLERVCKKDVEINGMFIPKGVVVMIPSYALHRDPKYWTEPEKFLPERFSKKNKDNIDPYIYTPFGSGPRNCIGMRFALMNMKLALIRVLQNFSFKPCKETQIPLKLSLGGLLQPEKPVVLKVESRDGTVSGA
Compound,Ki [1],inhibition (INH) [2],solubility [3],inhibition [4],also measured
"COc1ccc(CCC(OC(=O)C2CCCCN2C(=O)[C@H]2[C@@H]3CCCC[C@H]3C=C[C@@H]2C)c2cccc(OCCN3CCOCC3)c2)cc1OC (single isomer, unassigned)",1900 nM,Not Active,,,
COc1ccc(CC[C@@H](OC(=O)[C@@H]2CCCCN2C(=O)c2ccnc3ccccc23)c2cccc(OCC(=O)O)c2)cc1OC,,,> 10 µM,inactive,
COc1ccc(CC[C@@H](OC(=O)[C@@H]2CCCCN2C(=O)[C@@H]2CCC(=O)[C@@H]3CCC[C@H]32)c2cccc(OCC(=O)O)c2)cc1OC,3100 nM,Not Active,,,
COc1ccc(CC[C@@H](OC(=O)[C@@H]2CCCCN2C(=O)[C@@H]2CCC[C@@H]3CCCC[C@H]32)c2cccc(OCC(=O)O)c2)cc1OC,810 nM,Not Active,,,IC50 [5]: 8400 nM
"COc1ccc(CCC(OC(=O)C2CCCCN2C(=O)[C@@H]2CC(=O)C[C@@H]3CCCC[C@H]32)c2cccc(OCCN3CCOCC3)c2)cc1OC (single isomer, unassigned)",1300 nM,Not Active,,,
COc1ccc(CC[C@@H](OC(=O)[C@@H]2CCCCN2C(=O)[C@@H]2CC=C[C@@H]3CCCC[C@H]32)c2cccc(OCC(=O)O)c2)cc1OC,2400 nM,Not Active,,,
"COc1ccc(CCC(OC(=O)C2CCCCN2C(=O)[C@@H]2CCC(=O)[C@@H]3CCCC[C@H]32)c2cccc(OCCN3CCOCC3)c2)cc1OC (single isomer, unassigned)",230 nM,Not Active,,,
COc1ccc(CC[C@@H](OC(=O)[C@@H]2CCCCN2C(=O)[C@@H]2CCC[C@@H]3CCC[C@H]32)c2cccc(OCC(=O)O)c2)cc1OC,2600 nM,Not Active,,,
COc1ccc(CC[C@@H](OC(=O)[C@@H]2CCCCN2C(=O)[C@@H]2CCCc3ccccc32)c2cccc(OCC(=O)O)c2)cc1OC,,,> 10 µM,inactive,
COc1ccc(CC[C@@H](OC(=O)[C@@H]2CCCCN2C(=O)c2cccc3c2CCCC3)c2cccc(OCC(=O)O)c2)cc1OC,,,> 10 µM,inactive,
COc1ccc(CC[C@@H](OC(=O)[C@@H]2CCCCN2C(=O)[C@H]2[C@@H]3CCCC[C@H]3C=C[C@@H]2C)c2cccc(OCC(=O)O)c2)cc1OC,2000 nM,Not Active,,,
COc1ccc(CC[C@@H](OC(=O)[C@@H]2CCCCN2C(=O)c2cccc3cccnc23)c2cccc(OCC(=O)O)c2)cc1OC,,,> 10 µM,inactive,
COc1ccc(CC[C@@H](OC(=O)[C@@H]2CCCCN2C(=O)c2nccc3ccccc23)c2cccc(OCC(=O)O)c2)cc1OC,,,> 10 µM,inactive,
COc1ccc(CC[C@@H](OC(=O)[C@@H]2CCCCN2C(=O)[C@H]2[C@@H]3CCCC[C@H]3CC[C@@H]2C)c2cccc(OCC(=O)O)c2)cc1OC,490 nM,Not Active,,,
COc1ccc(CC[C@@H](OC(=O)[C@@H]2CCCCN2C(=O)[C@@H]2CC=C[C@@H]3CCC[C@H]32)c2cccc(OCC(=O)O)c2)cc1OC,7800 nM,Not Active,,,
COc1ccc(CC[C@@H](OC(=O)[C@@H]2CCCCN2C(=O)[C@@H]2C[C@H]3OC(C)(C)O[C@H]3[C@@H]3CCCC[C@H]32)c2cccc(OCCN3CCOCC3)c2)cc1OC,8200 nM,Not Active,,,
"COc1ccc(CCC(OC(=O)C2CCCCN2C(=O)[C@@H]2CC=C[C@@H]3CCCC[C@H]32)c2cccc(OCCN3CCOCC3)c2)cc1OC (single isomer, unassigned)",2600 nM,Not Active,,,
COc1ccc(CC[C@@H](OC(=O)[C@@H]2CCCCN2C(=O)[C@@H]2CCC(O)[C@@H]3CCCC[C@@H]23)c2cccc(OCCN3CCOCC3)c2)cc1OC (stereo not given in full),,Not Active,,,
COc1ccc(CC[C@@H](OC(=O)[C@@H]2CCCCN2C(=O)C2=CCc3ccccc32)c2cccc(OCC(=O)O)c2)cc1OC,,,> 10 µM,inactive,
COc1ccc(CC[C@@H](OC(=O)[C@@H]2CCCCN2C(=O)c2cccc3ccccc23)c2cccc(OCC(=O)O)c2)cc1OC,,,> 10 µM,inactive,Activity [6]: inactive
COc1ccc(CC[C@@H](OC(=O)[C@@H]2CCCCN2C(=O)[C@@H]2CC(=O)C[C@@H]3CCC[C@H]32)c2cccc(OCC(=O)O)c2)cc1OC,28000 nM,Not Active,,,
"COc1ccc(CCC(OC(=O)C2CCCCN2C(=O)[C@H]2[C@@H]3CCCC[C@H]3C(=O)C[C@@H]2C)c2cccc(OCCN3CCOCC3)c2)cc1OC (single isomer, unassigned)",330 nM,Not Active,,,
